From ChEMBL document CHEMBL2311305, “Antiproliferative potency of novel benzofuran-2-carboxamides on tumour cell lines: cell death mechanisms and determination of crystal structure” (Eur J Med Chem, 2013)

Columns and labels:
SK-BR-3 = assay: Cytotoxicity against human SKBR3 cells after 72 hrs by MTT assay; assay type: functional, cell-based; settings: SK-BR-3, 72 h
Procedure, shortened: (§1)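 Cells seeded at 3000-6000 per well on day 0, according to cell line doubling time. Compound added in five 10-fold dilutions, 72-h incubation, then MTT colorimetric read-out. Absorbances converted to percentage growth by NCI formulae. IC50 obtained by linear regression between the concentrations bracketing PG 50; ">100" assigned when no concentration reaches it. Quadruplicate points, three independent experiments.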

MIA PaCa-2 = assay: Cytotoxicity against human MIAPaCa2 cells after 72 hrs by MTT assay; assay type: functional, cell-based; procedure, shortened: as §1
SW-620 = assay: Cytotoxicity against human SW620 cells after 72 hrs by MTT assay; assay type: functional, cell-based; procedure, shortened: as §1
MCF7 = assay: Cytotoxicity against human MCF7 cells after 72 hrs by MTT assay; assay type: functional, cell-based; procedure, shortened: as §1
HeLa = assay: Cytotoxicity against human HeLa cells after 72 hrs by MTT assay; assay type: functional, cell-based; procedure, shortened: as §1
WI-38 = assay: Cytotoxicity against human WI38 cells after 72 hrs by MTT assay; assay type: cell-based; procedure, shortened: as §1

| SMILES | IC50 (SK-BR-3) | IC50 (MIA PaCa-2; Homo sapiens, MIA PaCa-2, 72 h) | IC50 (SW-620; Homo sapiens, SW-620, 72 h) | IC50 (MCF7; Homo sapiens, MCF7, 72 h) | IC50 (HeLa; Homo sapiens, HeLa, 72 h) | IC50 (WI-38; Homo sapiens, WI-38, 72 h) | IC50 (MIA PaCa-2; mia paca-2) | IC50 (SW-620; sw-620) | IC50 (MCF7; mcf7) | IC50 (HeLa; hela) | IC50 (WI-38; wi-38) |
| --- | --- | --- | --- | --- | --- | --- | --- | --- | --- | --- | --- |
| N#Cc1ccc(NC(=O)c2cc3ccccc3o2)cc1 | 34.2 µM | 27.1 µM | 7.4 µM | 7.6 µM | 7.6 µM | 7.9 µM | – | – | – | – | – |
| CC(=O)Nc1ccc(NC(=O)c2cc3ccccc3o2)cc1 | > 100 µM | > 100 µM | > 100 µM | 45.1 µM | 77.3 µM | 71.2 µM | – | – | – | – | – |
| N#Cc1ccc2nc(NC(=O)c3cc4ccccc4o3)sc2c1 | > 100 µM | > 100 µM | > 100 µM | 21.5 µM | 89.6 µM | 34.9 µM | – | – | – | – | – |
| O=C(Nc1nc2ccc(C3=NCCN3)cc2s1)c1cc2ccccc2o1 | > 100 µM | 97.1 µM | 56.4 µM | 50.9 µM | 59.8 µM | 59.2 µM | – | – | – | – | – |
| CN(C)c1ccc(NC(=O)c2cc3ccccc3o2)cc1 [listing 1 of 2 here] | – | – | – | – | – | – | > 100 µM | 86 µM | 35.6 µM | 83.7 µM | > 100 µM |
| O=C(Nc1ccc([N+](=O)[O-])cc1)c1cc2ccccc2o1 | > 100 µM | 26.6 µM | 27.9 µM | 4.9 µM | 11.4 µM | 47.6 µM | – | – | – | – | – |
| N#Cc1ccc2nc(NC(=O)c3cc4ccccc4o3)[nH]c2c1 | > 100 µM | > 100 µM | 9.2 µM | > 100 µM | > 100 µM | 9.1 µM | – | – | – | – | – |
| O=C(Nc1nc2ccc([N+](=O)[O-])cc2[nH]1)c1cc2ccccc2o1 | > 100 µM | 9.3 µM | 6.9 µM | 5.2 µM | 9.2 µM | 8.6 µM | – | – | – | – | – |
| O=C(Nc1nc2ccc([N+](=O)[O-])cc2s1)c1cc2ccccc2o1 | > 100 µM | > 100 µM | > 100 µM | 63.9 µM | 17.5 µM | 72.9 µM | – | – | – | – | – |
| O=C(Nc1ccc([N+](=O)[O-])cn1)c1cc2ccccc2o1 | > 100 µM | 73.1 µM | 76.5 µM | 82.8 µM | 42.4 µM | 37.8 µM | – | – | – | – | – |
| N#Cc1ccc(NC(=O)c2cc3ccccc3o2)nc1 | > 100 µM | 44.7 µM | 69.2 µM | 5.3 µM | 23.9 µM | 52.4 µM | – | – | – | – | – |
| CN(C)c1ccc(NC(=O)c2cc3ccccc3o2)cc1 [listing 2 of 2 here] | > 100 µM | – | 54.2 µM | – | 49.1 µM | 81.2 µM | 49.6 µM | – | 8.5 µM | – | – |
| O=C(Nc1ccc(C2=NCCN2)cn1)c1cc2ccccc2o1 | > 100 µM | > 100 µM | 67.1 µM | > 100 µM | 71.9 µM | 68.7 µM | – | – | – | – | – |
